Data as given in article PMC3739880 (The FASEB Journal, 2011).

How the values were obtained:
[1] = target: T1, Leishmania Ddi1 (Leishmania major, UniProt I7HUG0); assay: Proteinase inhibitor assay; format: cell-based, L. major; settings: for inhibition at 25 µM: read-out: Y16141 Leishmania, Inhibition at 25 μM (%)
T1 sequence (I7HUG0 148-390): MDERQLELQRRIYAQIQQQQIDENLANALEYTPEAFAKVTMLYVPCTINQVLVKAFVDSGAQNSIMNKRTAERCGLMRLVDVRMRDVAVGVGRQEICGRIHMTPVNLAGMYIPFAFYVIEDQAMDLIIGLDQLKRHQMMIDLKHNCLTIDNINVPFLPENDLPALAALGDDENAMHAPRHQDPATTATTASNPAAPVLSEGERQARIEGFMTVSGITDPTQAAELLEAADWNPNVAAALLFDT

[2] = target: T2, human Ddi1 (Homo sapiens, UniProt Q8WTU0); assay: Proteinase inhibitor assay; format: cell-based; settings: for inhibition at 25 µM: read-out: Y16141 human, Inhibition at 25 μM (%)
T2 sequence (Q8WTU0 1-396): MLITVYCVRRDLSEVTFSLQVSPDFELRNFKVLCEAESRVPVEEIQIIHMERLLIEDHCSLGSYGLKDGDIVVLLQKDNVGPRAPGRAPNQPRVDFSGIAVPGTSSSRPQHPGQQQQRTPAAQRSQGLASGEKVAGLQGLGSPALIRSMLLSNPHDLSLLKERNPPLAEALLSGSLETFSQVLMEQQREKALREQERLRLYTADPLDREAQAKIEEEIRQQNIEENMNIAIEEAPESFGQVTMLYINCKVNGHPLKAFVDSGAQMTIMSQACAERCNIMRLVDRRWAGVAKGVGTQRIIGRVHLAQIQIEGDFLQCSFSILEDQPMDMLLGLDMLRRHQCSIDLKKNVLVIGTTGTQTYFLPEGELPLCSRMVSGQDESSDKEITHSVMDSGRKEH
Method in brief: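 Yeast DDI1-knockout Y16141 (BY4742 derivative) carrying the human Ddi1 ortholog in pVTL260, grown in selective minimal medium. Cultures shaken 48 h at 30°C to A600 ~2 with or without inhibitor (25 μM, or titrated). Supernatant protein measured against a BSA standard and expressed per mg dried-pellet weight. IC50 from a 4-parameter logistic fit. Means ± se, n=6.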

[3] = target: T3, S. cerevisiae Ddi1 (Saccharomyces cerevisiae, UniProt P40087); assay: Proteinase inhibitor assay; format: cell-based; settings: for inhibition at 25 µM: read-out: Y16141 Ddi1, Inhibition at 25 μM (%)
T3 sequence (P40087 1-428): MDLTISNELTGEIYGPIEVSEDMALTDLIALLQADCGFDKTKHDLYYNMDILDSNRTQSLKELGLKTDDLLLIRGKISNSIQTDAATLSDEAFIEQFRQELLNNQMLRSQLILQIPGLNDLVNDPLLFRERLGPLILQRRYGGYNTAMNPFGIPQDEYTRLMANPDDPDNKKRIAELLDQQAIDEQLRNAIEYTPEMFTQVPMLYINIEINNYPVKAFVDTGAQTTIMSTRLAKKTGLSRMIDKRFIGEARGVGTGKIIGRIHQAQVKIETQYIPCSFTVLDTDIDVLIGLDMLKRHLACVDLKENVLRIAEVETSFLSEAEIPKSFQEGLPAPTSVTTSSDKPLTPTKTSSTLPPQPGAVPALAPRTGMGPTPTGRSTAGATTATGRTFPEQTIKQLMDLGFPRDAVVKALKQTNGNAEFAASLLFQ
Method in brief: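 S. cerevisiae Ddi1 was expressed from pVTL260 in DDI1-knockout Y16141, transformed by lithium acetate. Colony precultured overnight at 30°C in selective minimal medium, then shaken 48 h at 30°C to A600 ~2 with or without inhibitor (25 μM, or a titration).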

[4] = tested on: wild-type S. cerevisiae BY4742; assay: Proteinase inhibitor assay; format: cell-based; settings: Saccharomyces cerevisiae, read-out: BY4742, inhibition at 25 μM (%)
Method in brief: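 Wild-type BY4742 colony precultured overnight at 30°C in selective minimal medium, then shaken 48 h at 30°C to A600 ~2 with or without 25 μM inhibitor. Cells pelleted by centrifugation. Supernatant protein measured by RC DC assay with BSA standard and expressed as mg secreted per mg dry weight of pellet dried at 100°C. n=6.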

[5] = tested on: L. amazonensis; settings: read-out: IC50, inhibition of cellular growth and multiplication with L. amazonensis; parasites in culture; cited from earlier work
[6] = tested on: Y16141 cells expressing human ortholog of Ddi1; assay: Yeast cell morphology, Y16141 with human Ddi1 construct; format: cell-based, S. cerevisiae; settings: 25 μM inhibitor; yeast transformed to express the human ortholog of Ddi1
Method in brief: (§1)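 DDI1-knockout Y16141 carried pVTL260, either alone or encoding full-length Ddi1 orthologs, introduced by lithium acetate transformation. Grown 24 h at 30°C in selective minimal medium with or without 25 μM inhibitor. Morphology examined by phase-contrast microscopy at ×100, with images captured digitally. Fraction of cells with greatly enlarged morphology was recorded.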

[7] = tested on: Y16141 cells transformed with pVTL260 plasmid; assay: Yeast cell morphology, knockout yeast transformed with plasmid alone; format: cell-based, S. cerevisiae; settings: 25 μM inhibitor
Method in brief: as §1

[8] = tested on: Y16141 cells expressing Saccharomyces Ddi1; assay: Yeast cell morphology, Y16141 with Saccharomyces Ddi1 construct; format: cell-based, S. cerevisiae; settings: 25 μM inhibitor, 24 h
Method in brief: as §1

[9] = tested on: L. infantum; settings: cited from earlier work
[10] = tested on: Y16141 cells expressing L. major Ddi1 ortholog; assay: Yeast cell morphology, Y16141 with Leishmania Ddi1 construct; format: cell-based, S. cerevisiae; settings: 25 μM inhibitor, 24 h
Method in brief: as §1

[11] = tested on: Leishmania donovani; settings: cited from earlier work
[12] = tested on: L. major; settings: read-out: IC50, growth inhibition in L. major; parasites in culture; cited from earlier work

Row | SMILES | inhibition at 25 µM [1] [%] | inhibition at 25 µM [2] [%] | inhibition at 25 µM [3] [%] | inhibition at 25 µM [4] [%] | IC50 [5] [µM] | effect on cell morphology [6] | IC50 [1] [µM] | effect on cell morphology [7] | cells with greatly enlarged morphologies (% of cells) [8] | IC50 [3] [µM] | IC50 [2] [µM] | sensitivity of L. infantum [9] | Hill slope factor ([1]; Y16141 expressing the L. major Ddi1 ortholog, Eq. 1 fit) | cells with greatly enlarged morphologies (% of cells) [10] | sensitivity of Leishmania donovani [11] | IC50 [12] [µM]
1 | CC(C)c1nc(CN(C)C(=O)N[C@H](C(=O)N[C@@H](Cc2ccccc2)C[C@H](O)[C@H](Cc2ccccc2)NC(=O)OCc2cncs2)C(C)C)cs1 [Ritonavir] | 22 | 3 | 0 | 1 | – | – | – | – | – | – | – | – | – | – | – | –
2 | CC(C)CN(C[C@@H](O)[C@H](Cc1ccccc1)NC(=O)O[C@H]1CCOC1)S(=O)(=O)c1ccc(N)cc1 [Amprenavir] | 100 | 9 | 95 | 91 | 62 | no effects | 5.7 ± 0.7 | no effects | ~75 % of cells | 2.8 ± 0.2 | – | – | – | – | – | –
3 | Cc1cccc(C)c1OCC(=O)N[C@@H](Cc1ccccc1)[C@@H](O)C[C@H](Cc1ccccc1)NC(=O)[C@H](C(C)C)N1CCCNC1=O [Lopinavir] | 38 | 0 | 6 | 6 | 16 | – | 56 ± 4 | – | – | – | – | – | – | – | – | –
4 | CCC[C@@]1(CCc2ccccc2)CC(O)=C([C@H](CC)c2cccc(NS(=O)(=O)c3ccc(C(F)(F)F)cn3)c2)C(=O)O1 [Tipranavir] | 97 | 90 | 86 | 58 | – | – | 2.9 ± 0.2 | – | – | – | 1.5 ± 0.2 | – | – | – | – | –
5 | Cc1c(O)cccc1C(=O)N[C@@H](CSc1ccccc1)[C@H](O)CN1C[C@H]2CCCC[C@H]2C[C@H]1C(=O)NC(C)(C)C [Nelfinavir] | 100 | 97 | 40 | 50 | 15 | no effects | 0.44 ± 0.03 | no effects | – | – | 3.4 ± 0.4 | tens of micromolar range | 0.72 ± 0.04 | ~95 % of cells | tens of micromolar range | –
6 | CC(C)(C)NC(=O)[C@@H]1CN(Cc2cccnc2)CCN1C[C@@H](O)C[C@@H](Cc1ccccc1)C(=O)N[C@H]1c2ccccc2C[C@H]1O [Indinavir] | 100 | 38 | 24 | 36 | – | – | 3 ± 0.2 | – | – | – | – | – | – | – | – | 8
7 | CC(C)(C)NC(=O)[C@@H]1C[C@@H]2CCCC[C@@H]2CN1C[C@@H](O)[C@H](Cc1ccccc1)NC(=O)[C@H](CC(N)=O)NC(=O)c1ccc2ccccc2n1 [Saquinavir] | 100 | 18 | 24 | 31 | – | – | 2.8 ± 0.3 | – | – | – | – | – | – | – | – | 7
